The results in this text go back to ChEMBL document CHEMBL4385646, “Structural development of 1H-pyrazolo-[3,4-b]pyridine-4-carboxylic acid derivatives as human peroxisome proliferator-activated receptor alpha (PPARα)-selective agonists” (Bioorg Med Chem Lett, 2019).

The nature of series [1]: Effect on cyclophilinA expression in human FLC4 cells after 48 hrs by SYBR green dye-based RT-PCR analysis. The class given is ADME, cell-based.
For series [2], the target named is T1, Peroxisome proliferator-activated receptor alpha (Homo sapiens, UniProt Q07869).
T1 sequence (Q07869 whole entry): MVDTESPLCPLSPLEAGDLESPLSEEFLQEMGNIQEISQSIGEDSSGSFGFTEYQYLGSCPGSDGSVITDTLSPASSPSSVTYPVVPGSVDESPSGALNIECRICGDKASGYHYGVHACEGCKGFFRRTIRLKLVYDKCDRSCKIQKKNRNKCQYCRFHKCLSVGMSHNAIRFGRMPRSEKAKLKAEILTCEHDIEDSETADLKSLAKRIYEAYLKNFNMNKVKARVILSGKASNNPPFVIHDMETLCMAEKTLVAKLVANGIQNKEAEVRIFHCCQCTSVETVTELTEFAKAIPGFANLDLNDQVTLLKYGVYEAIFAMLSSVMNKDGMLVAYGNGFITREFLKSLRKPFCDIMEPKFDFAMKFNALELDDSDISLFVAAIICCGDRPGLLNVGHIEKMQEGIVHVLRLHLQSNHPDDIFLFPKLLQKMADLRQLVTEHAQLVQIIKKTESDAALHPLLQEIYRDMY
The series is described as follows: Transactivation of human GAL4-fused PPARalpha LBD expressed in human HepG2 cells after 24 hrs by renilla luciferase reporter gene assay. The class given is cell-based.

The nature of series [3]: Metabolic stability in human liver microsomes assessed as parent compound remaining at 0.5 uM after 60 mins in presence of NADPH by LC/MS/MS analysis. It counts as ADME, Microsome. The conditions noted are these: liver microsomes, read-out: Stability. In outline: (§1)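 Compound at 0.5 μM incubated with liver microsomes at 37°C for 1 h; result given as percent remaining. Final DMSO 0.2%.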

Series [4] concerns the target T2, Peroxisome proliferator-activated receptor alpha (Rattus norvegicus, UniProt P37230).
T2 sequence (P37230 whole entry): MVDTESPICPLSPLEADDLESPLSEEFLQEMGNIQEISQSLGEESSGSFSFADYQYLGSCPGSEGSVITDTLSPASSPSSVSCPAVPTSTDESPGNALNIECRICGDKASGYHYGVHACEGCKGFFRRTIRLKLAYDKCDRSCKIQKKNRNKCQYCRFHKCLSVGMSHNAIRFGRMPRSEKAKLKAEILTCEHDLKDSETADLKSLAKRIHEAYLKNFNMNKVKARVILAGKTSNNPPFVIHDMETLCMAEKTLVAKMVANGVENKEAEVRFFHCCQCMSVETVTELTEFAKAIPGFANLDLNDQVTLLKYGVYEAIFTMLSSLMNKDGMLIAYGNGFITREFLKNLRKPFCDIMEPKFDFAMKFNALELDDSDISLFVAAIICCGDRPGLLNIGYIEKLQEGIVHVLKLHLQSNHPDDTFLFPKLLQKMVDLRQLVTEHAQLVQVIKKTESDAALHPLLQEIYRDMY
The experiment in a line: Transactivation of rat GAL4-fused PPARalpha expressed in human HepG2 cells after 24 hrs by dual renilla-luciferase reporter gene assay. The class given is cell-based. In outline: (§2)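 HepG2 cells carried GAL4-fused human PPARγ or PPARδ, or mouse or rat PPARα, plus the 4xUAS-tk-luc reporter. Cells treated across a concentration range for 24 h. Luciferase normalized to Renilla activity and expressed as fold induction over vehicle, set as 1.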
For orientation: A reporter such as luciferase makes a cellular process visible.

Series [5] addresses T3, Peroxisome proliferator-activated receptor alpha (Mus musculus, UniProt P23204).
T3 sequence (P23204 whole entry): T2 sequence (P37230 whole entry) with L41I, S50G, A85V, V86I, T88A, N96S, A135V, A207G, N265D
The experiment in a line: Transactivation of mouse GAL4-fused PPARalpha expressed in human HepG2 cells after 24 hrs by dual renilla-luciferase reporter gene assay. The class given is cell-based. The method in brief:
as §2

The nature of series [6]: Apparent permeability from apical to basolateral side in human Caco2 cells at 25 uM measured up to 2 hrs by LC/MS/MS analysis. The conditions noted are these: Caco-2. The class given is ADME, cell-based. The method in brief:
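Caco-2 monolayers; permeability measured apical-to-basolateral (A–B) at 25 μM compound, reported as ×10⁻⁶ cm/s.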

A short description of series [7]: Metabolic stability in rat liver microsomes assessed as parent compound remaining at 0.5 uM after 60 mins in presence of NADPH by LC/MS/MS analysis. The following applies: liver microsomes, read-out: Stability. It counts as ADME, Microsome. In outline:
as §1
(In general: Liver microsomes are a subcellular fraction often used to study metabolism.)

In series [8] the target is Peroxisome proliferator-activated receptor alpha (Homo sapiens) (UniProt Q07869). The experiment in a line: Displacement of fluormone pan-PPAR green from GST-tagged human PPARalpha ligand binding domain after 3 hrs by TR-FRET assay. For orientation: Time-resolved FRET reads energy transfer from a long-lived donor to a nearby acceptor.
Series [9] in a line: Protein binding in rat plasma at 20 uM after 5 hrs by LC/MS/MS analysis. It counts as ADME, cell-free. The conditions noted are these: read-out: PPB. In outline: (§3)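 Compound at 20 μM incubated with plasma at 37°C for 5 h; percent bound to protein determined. Final DMSO 0.2%.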
Series [10] can be described thus: Solubility of the compound in pH 7.4 PBS at 100 uM incubated for 10 mins under shaking condition by HPLC analysis. It counts as physicochemical. In outline:
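Aqueous solubility determined in PBS, pH 7.4; reported in μM.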

A short description of series [11]: Protein binding in human plasma at 20 uM after 5 hrs by LC/MS/MS analysis. The conditions noted are these: read-out: PPB (converted). It counts as ADME, cell-free. In outline: as §3
The subject of series [12] is Rattus norvegicus. The experiment in a line: […] activity in fructose-challenged Sprague-Dawley rat assessed as increase in liver ACADM mRNA expression at 30 mg/kg, po administered once daily via gavage for 2 weeks measured after 5 hrs fasting by SYBR green dye-based RT-PCR analysis. The class given is functional, organism-based. The method in brief:
(§4)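 Male rats were given 25% fructose in drinking water for 3 weeks. They then received 30 mg/kg/day orally in 0.5% methylcellulose (vehicle control) for 2 more weeks while fructose continued. Liver mRNA was measured by real-time RT-PCR, normalized to β2-microglobulin and set as 1 in the vehicle group. Values are means ± S.D.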

Series [13] concerns Rattus norvegicus. The experiment in a line: […] activity in fructose-challenged Sprague-Dawley rat assessed as increase in liver CPT1A mRNA expression at 30 mg/kg, po administered once daily via gavage for 2 weeks measured after 5 hrs fasting by SYBR green dye-based RT-PCR analysis. The class given is functional, organism-based. The method in brief: as §4
The test system of series [14] is Rattus norvegicus. The series is described as follows: […] activity in fructose-challenged Sprague-Dawley rat assessed as increase in liver ACOX1 mRNA expression at 30 mg/kg, po administered once daily via gavage for 2 weeks measured after 5 hrs fasting by SYBR green dye-based RT-PCR analysis. The class given is functional, organism-based. In outline: as §4

For series [15], the system named is Rattus norvegicus. The experiment in a line: […] activity in fructose-challenged Sprague-Dawley rat assessed as reduction in serum triglyceride level at 30 mg/kg, po administered once daily via gavage for 2 weeks measured after 5 hrs fasting. It counts as functional, organism-based. The method in brief: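 Male rats had 25% fructose in drinking water for 3 weeks, then oral dosing at 30 mg/kg/day for 2 weeks with fructose continued. The vehicle group got 0.5% methylcellulose. Serum triglyceride was measured after the 2-week treatment.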

Series [16] deals with Rattus norvegicus. The experiment in a line: […] activity in fructose-challenged Sprague-Dawley rat assessed as increase in liver SLC25A20 mRNA expression at 30 mg/kg, po administered once daily via gavage for 2 weeks measured after 5 hrs fasting by SYBR green dye-based RT-PCR analysis. The class given is functional, organism-based. The method in brief:
as §4

For orientation: EC50 means the concentration needed to bring the measured effect to its halfway point. A lower EC50 goes with greater potency. Usually Papp A→B stands for the apparent permeability from the apical to the basolateral side of a cell layer. The term IC50 denotes the point on the concentration scale where inhibition reaches its midpoint. Lower therefore signals higher potency. The term solubility denotes how much of the substance goes into solution per volume. A higher solubility goes with much dissolved substance.

Where a chain is given by its changes, count along the chain named. The source made the active and inactive calls. The rule behind the calls is not given here.

`Cc1cc(C(=O)O)c2c(C(C)C)nn(-c3ccc(Cl)cc3)c2n1`: in series [1], the Activity result is on record as “Non-Toxic”. The concentration giving a half-maximal response (EC50) was 0.66 µM in series [2], 15.9 µM in series [4] and 11.3 µM in series [5]. Besides, the remaining at 1 h, 0.5 µM in [3] was determined as 91%; in series [7] it was 87%. Also, the Papp A→B at 2 h, 25 µM in series [6] stood at 51.8 ×10⁻⁶ cm/s. The compound also returned an IC50 in series [8] of 4.48 µM. Besides, the fraction unbound at 5 h, 20 µM in series [9] was 0.01; in [11] it was 0.003. Further, in [10], the solubility at 10 min, 100 µM is more than 95 µM.
Take `CC(C)OC(=O)C(C)(C)Oc1ccc(C(=O)c2ccc(Cl)cc2)cc1`: the result with Rattus norvegicus [12], with Rattus norvegicus [13], in the series on Rattus norvegicus [14], with Rattus norvegicus [15] and with Rattus norvegicus [16] was Active.
